For 4 compounds, MIC results are on record in ChEMBL document CHEMBL1141283, “Benzaldehyde derivatives from Sarcodontia crocea” (2007).

What all share (type): functional
The subject of one experiment is Bacillus subtilis. As to the kind of experiment: Antibacterial activity against Bacillus subtilis IMI347329 by microdilution method. The method in brief: (§1)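 Broth microdilution with two-fold (×2) dilution series of compounds from 1.56 to 800 µg/mL, four replicates per concentration per test strain; MIC taken as the lowest concentration inhibiting growth. Nystatin (fungi) and chloramphenicol (bacteria) were run as positive controls over the same concentration range.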

The subject of another experiment is Pseudomonas syringae. As to the kind of experiment: Antibacterial activity against Pseudomonas syringae IMI347448 by microdilution method. The method in brief:
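Two-fold broth microdilution MIC, four replicates per concentration per strain, over 1.56 to 800 µg/mL. Chloramphenicol served as the antibacterial positive control across the same concentration range.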
On the technique in general: Dilution methods test growth across graded concentrations, often in twofold steps.

For another experiment, the system named is Eurotium amstelodami. As to the kind of experiment: Antifungal activity against Eurotium amstelodami FC1021 by microdilution method. The following applies: Aspergillus amstelodami. Summed up:
as §1

In a further experiment the test system is Botrytis cinerea. As to the kind of experiment: Antifungal activity against Botrytis cinerea IMI160282 by microdilution method. Summed up:
as §1

Another experiment concerns Cladosporium herbarum. As to the kind of experiment: Antifungal activity against Cladosporium herbarum IMI300461 by microdilution method. Summed up:
as §1

A further experiment concerns Plenodomus lingam. As to the kind of experiment: Antifungal activity against Leptosphaeria maculans IMI266355 by microdilution method. The method in brief: as §1

In brackets after ≈: the same amount, converted by molar mass.

`O=C(N[C@H](CO)[C@H](O)c1ccc([N+](=O)[O-])cc1)C(Cl)Cl` [CHLORAMPHENICOL]: the MIC in the experiment on Bacillus subtilis amounted to 6.25 µg/mL (≈ 19.3 µM); with Pseudomonas syringae, 3.13 µg/mL (≈ 9.69 µM).
As for `O=Cc1ccc(C2COC(=O)C2)cc1` (stereo not drawn), the MIC against Eurotium amstelodami was 200 µg/mL (≈ 1050 µM); against Botrytis cinerea it was 200 µg/mL (≈ 1050 µM); against Bacillus subtilis, greater than 800 µg/mL; with Cladosporium herbarum, 400 µg/mL (≈ 2100 µM); in the experiment with Plenodomus lingam it was 400 µg/mL (≈ 2100 µM); in the experiment with Pseudomonas syringae, 400 µg/mL (≈ 2100 µM).
For the compound NYSTATIN, the MIC in the experiment with Eurotium amstelodami was 50 µg/mL; with Botrytis cinerea, 50 µg/mL; in the experiment with Cladosporium herbarum it was 25 µg/mL; against Plenodomus lingam, 100 µg/mL.
For the compound `O=Cc1ccc(-c2ccoc2)cc1`, the MIC in the experiment with Eurotium amstelodami amounted to 100 µg/mL (≈ 581 µM); in the experiment with Botrytis cinerea, 200 µg/mL (≈ 1160 µM); in the experiment with Bacillus subtilis, 800 µg/mL (≈ 4650 µM); in the experiment with Cladosporium herbarum, 200 µg/mL (≈ 1160 µM); in the experiment on Plenodomus lingam, 200 µg/mL (≈ 1160 µM); in the experiment with Pseudomonas syringae, 200 µg/mL (≈ 1160 µM).

The MIC is the least concentration at which growth counts as inhibited. The low end stands for inhibition by little substance, the high end for a need for much substance.
